In PMC10666245 (ACS Omega, 2023):

What was measured:
[1] = biological target: mushroom tyrosinase; experiment: Mushroom tyrosinase inhibition, monophenolase assay; format: biochemical, Agaricus bisporus (mushroom); conditions: L-tyrosine substrate; for pIC50 ±SEM Monophenolase: mushroom tyrosinase, pH 6.5
In short: (§1)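 Test compound came from 10 mM DMSO stocks. […] Enzyme, diluted to 500 U/mL before plating, was preincubated 15 min with test compound, then substrate was added. A490 was read every 3 min up to 30 min.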

[2] = tested on: mushroom tyrosinase; experiment: Mushroom tyrosinase inhibition, diphenolase assay; format: biochemical, Agaricus bisporus (mushroom); conditions: L-DOPA substrate; for % inhibition ±SD Diphenolase: at 200 μM (asterisk); for % inhibition 500 μM ±SD Diphenolase: at 500 μM
In short: as §1

[3] = Radical scavenging activity, DPPH assay; conditions: at 500 μM, 30 min, 37 °C
In short: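 DPPH (250 μM in methanol) was mixed with an equal volume of test compound prepared at 1 mM in methanol. Reference antioxidants were run alongside, with DMSO as negative control. A515 was read after 30 min at 37 °C, in triplicate. Scavenging = 100 × (control Abs − sample Abs)/control Abs.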

[4] = Cytotoxicity against mammalian cells; format: cell-based; conditions: mouse, NCTC clone L929 murine fibroblast cells
In short: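 Murine NCTC fibroblasts (ATCC clone 929) were grown in RPMI-1640 with 10% FBS, counted by hemocytometer and seeded at 6 × 10^4/well. They were exposed to test compound at 200–1.5 μM for 48 h at 37 °C in humidified 5% CO2. Viability was read by MTT, and CC50 was derived by nonlinear regression.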

Compound	pIC50 ±SEM Monophenolase [1]	% inhibition 500 μM ±SD Diphenolase [2]	also measured
COc1cc(/C=C/C(=O)N2CCN(Cc3ccccc3)CC2)ccc1O [Compound 3b, (2E)-1-(4-Benzylpiperazin-1-yl)-3-(4-hydroxy-3-methoxyphenyl)prop-2-en-1-one]	4.16 ± 0.02	(42.3 ± 3.4%)	–
O=C(c1ccc(O)cc1)N1CCN(Cc2ccccc2)CC1 [Compound 1d, (4-Benzylpiperazin-1-yl)-(4-hydroxyphenyl)methanone]	4.11 ± 0.05	(35.2 ± 3.3%)	–
O=C(/C=C/c1ccc(O)c(O)c1)N1CCN(c2ccccc2)CC1 [Compound 4a, (E)-3-(3,4-Dihydroxyphenyl)-1-(4-phenylpiperazin-1-yl)prop-2-en-1-one]	–	–	radical scavenging activity (DPPH) [3]: 65.0%; CC50 at 48 h [4]: 57.2 ± 2 µM
COc1ccc(C(=O)N2CCN(c3ccccc3)CC2)cc1 [Compound 2c, (4-Methoxyphenyl)-(4-phenylpiperazin-1-yl)methanone]	3.54 ± 0.05	(31.1 ± 5.3%)	–
O=C(c1ccc(Cl)cc1)N1CCN(Cc2ccccc2)CC1 [Compound 1e, 1-Benzyl-4-(4-chlorobenzoyl)piperazine]	4.37 ± 0.04	(45.2 ± 7.6%)	–
O=C(/C=C/c1ccc(O)c(O)c1)N1CCN(Cc2ccccc2)CC1 [Compound 3a, (E)-1-(4-Benzylpiperazin-1-yl)-3-(3,4-dihydroxyphenyl)prop-2-en-1-one]	–	–	IC50 ([1]; read-out: IC50 tyrosinase inhibition, monophenolase): < 100 µM; pIC50 ±SEM Diphenolase ([2]; mushroom tyrosinase, pH 6.5): 4.18 ± 0.03; IC50 ([2]; read-out: IC50 tyrosinase inhibition, diphenolase): < 100 µM; radical scavenging activity (DPPH) [3]: 29%
O=C(/C=C/c1ccc(O)cc1)N1CCC(Cc2ccccc2)CC1 [Compound 6d, (E)-1-(4-Benzyl-1-piperidyl)-3-(4-hydroxyphenyl)prop-2-en-1-one]	–	–	% inhibition ±SD Monophenolase ([1]; at 200 μM (asterisk)): (48.3 ± 1.1%); % inhibition ±SD Diphenolase [2]: (20.3 ± 1.3%)
COc1ccc(C(=O)N2CCN(Cc3ccccc3)CC2)cc1 [Compound 1c, (4-Benzylpiperazin-1-yl)-(4-methoxyphenyl)methanone]	3.94 ± 0.06	(44.2 ± 3.0%)	–
O=C(c1ccc(O)c(O)c1)N1CCN(Cc2ccccc2)CC1 [Compound 1a, (4-Benzylpiperazin-1-yl)-(3,4-dihydroxyphenyl)methanone]	4.42 ± 0.04	(37.0 ± 2.7%)	–
O=C(c1ccc(O)c(O)c1)N1CCN(c2ccccc2)CC1 [Compound 2a, (3,4-Dihydroxyphenyl)-(4-phenylpiperazin-1-yl)methanone]	4.42 ± 0.04	(27.7 ± 3.0%)	–
COc1cc(C(=O)N2CCN(Cc3ccccc3)CC2)ccc1O [Compound 1b, (4-Benzylpiperazin-1-yl)(4-hydroxy-3-methoxyphenyl)methanone]	4.49 ± 0.02	(41.6 ± 1.2%)	–
COc1cc(C(=O)N2CCN(c3ccccc3)CC2)ccc1O [Compound 2b, (4-Hydroxy-3-methoxyphenyl)-(4-phenylpiperazin-1-yl)methanone]	3.85 ± 0.03	(24.3 ± 4.1%)	–

More lines, main results first:

pIC50 ±SEM Monophenolase [1]	% inhibition 500 μM ±SD Diphenolase [2]	Compound	also measured
4.74 ± 0.04	–	O=C(c1ccc(O)c(O)c1)N1CCC(Cc2ccccc2)CC1 [Compound 5a, (4-Benzyl-1-piperidyl)-(3,4-dihydroxyphenyl)methanone]	% inhibition ±SD Diphenolase [2]: (30.9 ± 3.9%); radical scavenging activity (DPPH) [3]: 42%
4.53 ± 0.01	–	COc1cc(/C=C/C(=O)N2CCC(Cc3ccccc3)CC2)ccc1O [Compound 6b, (E)-1-(4-Benzyl-1-piperidyl)-3-(4-hydroxy-3-methoxy-phenyl)prop-2-en-1-one]	% inhibition ±SD Diphenolase [2]: (12.0 ± 1.5%); radical scavenging activity (DPPH) [3]: 28%
4.54 ± 0.03	(43.0 ± 2.9%)	O=C(/C=C/c1ccc(O)cc1)N1CCN(Cc2ccccc2)CC1 [Compound 3d, (E)-1-(4-Benzylpiperazin-1-yl)-3-(4-hydroxyphenyl)prop-2-en-1-one]	–
4.99 ± 0.01	–	COc1cc(C(=O)N2CCC(Cc3ccccc3)CC2)ccc1O [Compound 5b, (4-Benzyl-1-piperidyl)-(4-hydroxy-3-methoxy-phenyl)methanone]	% inhibition ±SD Diphenolase [2]: (13.2 ± 0.8%); radical scavenging activity (DPPH) [3]: 10%
4.50 ± 0.04	(51.5 ± 3.2%)	COc1cc(/C=C/C(=O)N2CCN(c3ccccc3)CC2)ccc1O [Compound 4b, (E)-3-(4-Hydroxy-3-methoxyphenyl)-1-(4-phenylpiperazin-1-yl)prop-2-en-1-one]	–
4.00 ± 0.01	(16.4 ± 13.0%)	O=C(O)/C=C/c1ccc(O)cc1 [pCA, p-coumaric acid, reference compound]	–
4.85 ± 0.07	(22.1 ± 3.1%)	(E)-1-(1-Benzylpiperidin-4-yl)-3-(4-methoxyphenyl)prop-2-en-1-one [Compound 6c]	–
3.86 ± 0.04	(43.5 ± 2.3%)	COc1ccc(/C=C/C(=O)N2CCN(Cc3ccccc3)CC2)cc1 [Compound 3c, (E)-1-(4-Benzylpiperazin-1-yl)-3-(4-methoxyphenyl)prop-2-en-1-one]	–
4.67 ± 0.01	(30.5 ± 1.6%)	COc1ccc(C(=O)N2CCC(Cc3ccccc3)CC2)cc1 [Compound 5c, 4-Benzyl-1-(4-methoxybenzoyl)piperidine]	–
4.56 ± 0.01	–	O=C(/C=C/c1ccc(O)c(O)c1)N1CCC(Cc2ccccc2)CC1 [Compound 6a, (E)-1-(4-Benzyl-1-piperidyl)-3-(3,4-dihydroxyphenyl)prop-2-en-1-one]	% inhibition ±SD Diphenolase [2]: (18.5 ± 1.1%)
4.59 ± 0.01	–	O=C(c1ccc(O)cc1)N1CCC(Cc2ccccc2)CC1 [Compound 5d, (4-Benzyl-1-piperidyl)-(4-hydroxyphenyl)methanone]	% inhibition ±SD Diphenolase [2]: (14.7 ± 1.6%)
